Active and inactive are the calls of the source. The rule behind the calls is not given here.
How the values were obtained:
[1] = Antiplatelet activity against rabbit platelets assessed as inhibition of PAF-induced platelet aggregation at 100 ug/ml preincubated for 3 mins by turbidimetric method; format: functional, Oryctolagus cuniculus; set-up: scale not given: the % may be the effect or the level left
How it was run: (§1)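 Washed rabbit platelets were preincubated with test sample or 0.5% DMSO vehicle for 3 min at 37 °C. Inducers were thrombin 0.1 U/mL, arachidonic acid 100 μM, collagen 10 μg/mL or PAF 2 nM. Turbidimetric read-out took platelet suspension absorbance as 0% and platelet-free Tyrode's as 100% aggregation, measured at 6 min. Results are mean ± SEM with n per entry.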

[2] = Antiplatelet activity against rabbit platelets assessed as inhibition of PAF-induced platelet aggregation at 50 ug/ml preincubated for 3 mins by turbidimetric method; format: functional, Oryctolagus cuniculus; set-up: scale not given: the % may be the effect or the level left; how it was run: as §1
[3] = Antiplatelet activity against rabbit platelets assessed as inhibition of PAF-induced platelet aggregation at 20 ug/ml preincubated for 3 mins by turbidimetric method; format: functional, Oryctolagus cuniculus; set-up: scale not given: the % may be the effect or the level left; how it was run: as §1
[4] = Antiplatelet activity against rabbit platelets assessed as inhibition of PAF-induced platelet aggregation at 10 ug/ml preincubated for 3 mins by turbidimetric method; format: functional, Oryctolagus cuniculus; set-up: scale not given: the % may be the effect or the level left; how it was run: as §1
[5] = tested on: Aorta; assay: Vasorelaxation activity in rat aorta assessed as inhibition of K+-induced contraction at 50 ug/ml preincubated for 15 mins relative to control; format: functional; set-up: scale not given: the % may be the effect or the level left
How it was run: (§2)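 Rat aorta was preincubated with test sample or 0.1% DMSO vehicle at 37 °C for 15 min. Contraction was then evoked with high K+ (80 mM) or norepinephrine (3 μM). Response is expressed as percent of control contraction, mean ± SEM, n = 3.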

[6] = tested on: Aorta; assay: Vasorelaxation activity in rat aorta assessed as inhibition of K+-induced contraction at 15 ug/ml preincubated for 15 mins relative to control; format: functional; set-up: scale not given: the % may be the effect or the level left; how it was run: as §2
[7] = tested on: Aorta; assay: Vasorelaxation activity in rat aorta assessed as inhibition of K+-induced contraction at 5 ug/ml preincubated for 15 mins relative to control; format: functional; set-up: scale not given: the % may be the effect or the level left; how it was run: as §2
[8] = tested on: Aorta; assay: Vasorelaxation activity in rat aorta assessed as inhibition of norepinephrine-induced phasic contraction at 50 ug/ml preincubated for 15 mins relative to control; format: functional; set-up: scale not given: the % may be the effect or the level left; how it was run: as §2
[9] = tested on: Aorta; assay: Vasorelaxation activity in rat aorta assessed as inhibition of norepinephrine-induced phasic contraction at 15 ug/ml preincubated for 15 mins relative to control; format: functional; set-up: scale not given: the % may be the effect or the level left; how it was run: as §2
[10] = tested on: Aorta; assay: Vasorelaxation activity in rat aorta assessed as inhibition of norepinephrine-induced tonic contraction at 50 ug/ml preincubated for 15 mins relative to control; format: functional; set-up: scale not given: the % may be the effect or the level left; how it was run: as §2
[11] = tested on: Aorta; assay: Vasorelaxation activity in rat aorta assessed as inhibition of norepinephrine-induced tonic contraction at 15 ug/ml preincubated for 15 mins relative to control; format: functional; set-up: scale not given: the % may be the effect or the level left; how it was run: as §2
[12] = Antiplatelet activity against rabbit platelets assessed as inhibition of thrombin-induced platelet aggregation at 100 ug/ml preincubated for 3 mins by turbidimetric method; format: functional, Oryctolagus cuniculus; set-up: scale not given: the % may be the effect or the level left; how it was run: as §1
[13] = (§3) Antiplatelet activity against rabbit platelets assessed as inhibition of arachidonic acid-induced platelet aggregation at 100 ug/ml preincubated for 3 mins by turbidimetric method; format: functional, Oryctolagus cuniculus; set-up: scale not given: the % may be the effect or the level left; how it was run: as §1
[14] = Antiplatelet activity against rabbit platelets assessed as inhibition of arachidonic acid-induced platelet aggregation at 20 ug/ml preincubated for 3 mins by turbidimetric method; format: functional, Oryctolagus cuniculus; set-up: scale not given: the % may be the effect or the level left; how it was run: as §1
[15] = Antiplatelet activity against rabbit platelets assessed as inhibition of arachidonic acid-induced platelet aggregation at 10 ug/ml preincubated for 3 mins by turbidimetric method; format: functional, Oryctolagus cuniculus; set-up: scale not given: the % may be the effect or the level left; how it was run: as §1
[16] = Antiplatelet activity against rabbit platelets assessed as inhibition of arachidonic acid-induced platelet aggregation at 5 ug/ml preincubated for 3 mins by turbidimetric method; format: functional, Oryctolagus cuniculus; set-up: scale not given: the % may be the effect or the level left
How it was run: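 Washed rabbit platelet suspension preincubated with DMSO (0.5%, control) or sample at 37 °C for 3 min. Arachidonic acid (100 μM) then added. Turbidimetric read-out with platelet suspension as 0% and platelet-free Tyrode's solution as 100% aggregation. Percent aggregation read at 6 min. Means ± S.E.M. (n).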

[17] = (§4) Antiplatelet activity against rabbit platelets assessed as inhibition of collagen-induced platelet aggregation at 100 ug/ml preincubated for 3 mins by turbidimetric method; format: functional, Oryctolagus cuniculus; set-up: scale not given: the % may be the effect or the level left; how it was run: as §1
[18] = Antiplatelet activity against rabbit platelets assessed as inhibition of thrombin-induced platelet aggregation at 50 ug/ml preincubated for 3 mins by turbidimetric method; format: functional, Oryctolagus cuniculus; set-up: scale not given: the % may be the effect or the level left; how it was run: as §1
[19] = Antiplatelet activity against rabbit platelets assessed as inhibition of thrombin-induced platelet aggregation at 20 ug/ml preincubated for 3 mins by turbidimetric method; format: functional, Oryctolagus cuniculus; set-up: scale not given: the % may be the effect or the level left; how it was run: as §1
[20] = (§5) Antiplatelet activity against rabbit platelets assessed as inhibition of arachidonic acid-induced platelet aggregation at 50 ug/ml preincubated for 3 mins by turbidimetric method; format: functional, Oryctolagus cuniculus; set-up: scale not given: the % may be the effect or the level left; how it was run: as §1
[21] = (§6) Antiplatelet activity against rabbit platelets assessed as inhibition of collagen-induced platelet aggregation at 50 ug/ml preincubated for 3 mins by turbidimetric method; format: functional, Oryctolagus cuniculus; set-up: scale not given: the % may be the effect or the level left; how it was run: as §1
[22] = Antiplatelet activity against rabbit platelets assessed as inhibition of collagen-induced platelet aggregation at 20 ug/ml preincubated for 3 mins by turbidimetric method; format: functional, Oryctolagus cuniculus; set-up: scale not given: the % may be the effect or the level left; how it was run: as §1
[23] = tested on: Aorta; assay: Vasorelaxation activity in rat aorta assessed as inhibition of K+-induced contraction at 100 ug/ml preincubated for 15 mins relative to control; format: functional; set-up: scale not given: the % may be the effect or the level left; how it was run: as §2
[24] = tested on: Aorta; assay: Vasorelaxation activity in rat aorta assessed as inhibition of norepinephrine-induced phasic contraction at 100 ug/ml preincubated for 15 mins relative to control; format: functional; set-up: scale not given: the % may be the effect or the level left; how it was run: as §2
[25] = tested on: Aorta; assay: Vasorelaxation activity in rat aorta assessed as inhibition of norepinephrine-induced tonic contraction at 100 ug/ml preincubated for 15 mins relative to control; format: functional; set-up: scale not given: the % may be the effect or the level left; how it was run: as §2
[26] = tested on: Platelet; assay: as §4; format: functional; conditions: Oryctolagus cuniculus; how it was run: as §1
[27] = tested on: Platelet; assay: as §6; format: functional; conditions: Oryctolagus cuniculus; how it was run: as §1
[28] = tested on: Platelet; assay: as §3; format: functional; conditions: Oryctolagus cuniculus; how it was run: as §1
[29] = tested on: Platelet; assay: as §5; format: functional; conditions: Oryctolagus cuniculus; how it was run: as §1

Structure (SMILES)	Activity [1]	Activity [2]	Activity [3]	Activity [5]	Activity [8]	Activity [10]	Activity [12]	Activity [13]	Activity [14]	Activity [15]	Activity [16]	Activity [17]	Activity [20]	also measured
COc1ccc(-c2oc3c(OC)c(OC)cc(OC(C)=O)c3c(=O)c2OC(C)=O)cc1	0%	46.7%	71.2%	25.3%	74.6%	58.7%	88.5%	0%	0%	29%	51.1%	5.1%	–	Activity [4]: 78%; Activity [6]: 57.1%; Activity [7]: 84.8%; Activity [9]: 94.6%; Activity [11]: 86.3%
CCCCCCC(=O)CC/C=C/C=C/C(=O)NCC(C)C [LANYUAMIDE I]	0%	20%	76%	28.6%	77.1%	45.5%	8.9%	0%	15.6%	–	–	0%	0%	Activity [6]: 47.6%; Activity [7]: 82%; Activity [9]: 100%; Activity [11]: 77.1%; Activity [18]: 75.7%; Activity [19]: 80.4%; Activity [21]: 0%; Activity [22]: 2.7%
COc1ccc(-c2oc3c(OC)c(OC)cc(O)c3c(=O)c2O)cc1 [TAMBULIN]	78.6%	–	–	–	–	–	81.1%	73.3%	–	–	–	64.9%	–	Activity [23]: 104.7%; Activity [24]: 100.2%; Activity [25]: 98.6%
CCCCCCCCC/C=C/C=C/C(=O)NCC(C)(C)O [TETRAHYDROBUNGEANOOL]	6.7%	82.7%	–	–	–	–	74%	0%	–	–	–	0%	58.3%	–
COc1cc2ccc(=O)oc2cc1O [SCOPOLETIN]	78.2%	–	–	88.4%	91.9%	81.6%	89.8%	80.5%	–	–	–	80.9%	–	–
CC/C=C\C/C=C\CC/C=C/C=C/C(=O)NCC(C)(C)O	38.4%	–	–	–	–	–	89.2%	0%	4%	27.8%	46.2%	0%	0%	–
CCCCCCCCCCCC(C)=O [2-TRIDECANONE]	–	–	–	–	–	–	–	–	63.5%	–	–	–	–	Activity [26]: inactive; Activity [27]: inactive
CC/C=C/C/C=C\CC/C=C/C=C/C(=O)NCC(C)(C)O	38.4%	–	–	–	–	–	89.2%	0%	4%	27.8%	46.2%	0%	0%	–
c1cc2c(cc1[C@H]1OC[C@H]3[C@@H]1CO[C@@H]3c1ccc3c(c1)OCO3)OCO2 [SESAMIN]	–	–	83.7%	–	–	–	–	–	82.3%	–	–	–	–	Activity [19]: 87.8%; Activity [28]: inactive; Activity [29]: inactive; Activity [26]: inactive; Activity [27]: inactive; Activity [22]: 83.2%
